These results are taken from ChEMBL document CHEMBL1130190, “Thromboxane modulating agents. 3. 1H-imidazol-1-ylalkyl- and 3-pyridinylalkyl-substituted 3-[2-[(arylsulfonyl)amino]ethyl]benzenepropanoic acid derivatives as dual thromboxane synthase inhibitor/thromboxane receptor antagonists” (J Med Chem, 1997).

In test [1] the target is T1, Thromboxane A2 receptor (Rattus norvegicus) (UniProt P34978).
T1 sequence (whole entry): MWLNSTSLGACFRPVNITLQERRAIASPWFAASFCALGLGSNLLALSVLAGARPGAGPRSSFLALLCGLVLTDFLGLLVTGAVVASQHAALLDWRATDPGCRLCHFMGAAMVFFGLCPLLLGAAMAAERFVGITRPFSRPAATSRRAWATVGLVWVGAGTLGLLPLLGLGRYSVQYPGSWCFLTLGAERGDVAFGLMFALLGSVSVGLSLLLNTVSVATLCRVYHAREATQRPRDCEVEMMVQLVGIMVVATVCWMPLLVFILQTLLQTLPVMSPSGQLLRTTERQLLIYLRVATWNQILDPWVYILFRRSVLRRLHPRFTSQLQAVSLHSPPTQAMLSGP
Put plainly: Antagonist activity against TXA2 receptor measured by inhibition of U-46,619-induced contractions of rat aorta. The class given is functional, tissue-based. An outline of the steps: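 Spirally cut rat aortic strips held under 1 g resting tension for isometric recording in Krebs-bicarbonate at 37 °C, oxygenated, equilibrated 2 h. Primed with U46619 for 10 min, washed, and rested 1 h. Cumulative U46619 (1–100 nM) contraction curves were run before and after 15 min compound exposure (1 h for footnoted entries) at several concentrations. Antagonism was derived from the shifted curves.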

The target of a further test is T2, Thromboxane-A synthase (Homo sapiens, UniProt P24557).
T2 sequence (P24557 whole entry): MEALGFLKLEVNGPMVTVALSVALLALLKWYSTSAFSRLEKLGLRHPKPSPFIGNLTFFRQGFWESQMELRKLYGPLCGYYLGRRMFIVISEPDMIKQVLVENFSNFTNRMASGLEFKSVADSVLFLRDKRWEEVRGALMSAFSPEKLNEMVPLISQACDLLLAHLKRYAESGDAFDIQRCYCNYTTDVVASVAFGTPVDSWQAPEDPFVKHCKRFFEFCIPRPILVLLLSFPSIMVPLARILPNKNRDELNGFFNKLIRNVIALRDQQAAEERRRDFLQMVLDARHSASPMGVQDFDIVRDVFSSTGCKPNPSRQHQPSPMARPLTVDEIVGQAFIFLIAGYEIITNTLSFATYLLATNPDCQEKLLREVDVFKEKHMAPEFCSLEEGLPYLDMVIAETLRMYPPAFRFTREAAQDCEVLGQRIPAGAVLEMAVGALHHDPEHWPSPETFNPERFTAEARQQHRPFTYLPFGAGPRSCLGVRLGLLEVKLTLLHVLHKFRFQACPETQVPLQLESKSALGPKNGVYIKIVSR
Nature of the test: Activity against human platelet microsome Thromboxane synthase.

Consider `CC(c1cccnc1)c1cc(CCNS(=O)(=O)c2ccc(Cl)cc2)cc(CCC(=O)O)c1` (configuration not stated), for which the pA2 – broadly, the negative logarithm of the molar antagonist concentration that doubles the agonist concentration needed for the same response – in test [1] came to 10.2.
As for `CCCS(=O)(=O)NCCc1cc(CCC(=O)O)cc(Cc2cccnc2)c1`, the IC50 (commonly the point on the concentration scale where inhibition reaches its midpoint) against Thromboxane-A synthase was 29 nM. The pA2 in test [1] worked out at 7.71.
The matching figures for `O=C(O)CCc1cc(CCNS(=O)(=O)c2ccccc2)cc(Cn2ccnc2)c1`: 18 nM and 7.89.
`CN(CCc1cc(CCC(=O)O)cc(Cc2cccnc2)c1)S(=O)(=O)c1ccc(Cl)cc1` yielded an IC50 against Thromboxane-A synthase of 54 nM. This compound also displayed a pA2 in test [1] of 6.78.
`C=C(c1cccnc1)c1cc(CCNS(=O)(=O)c2ccc(Cl)cc2)cc(CCC(=O)O)c1` registered a pA2 in test [1] of 10.
Compound `CC(C)(C)CS(=O)(=O)NCCc1cc(CCC(=O)O)cc(Cc2cccnc2)c1` gave an IC50 against Thromboxane-A synthase of 39 nM. This compound also showed a pA2 in test [1] of 8.1.
Take `O=C(O)COc1ccc(CCNS(=O)(=O)c2ccccc2)cc1`: the pA2 in test [1] was 7.09.
For the compound `CN(C)S(=O)(=O)NCCc1cc(CCC(=O)O)cc(Cc2cccnc2)c1`, the IC50 at Thromboxane-A synthase was found to be 22 nM. In test [1], the pA2 is 7.69.
For `O=C(O)CCc1cc(CCCS(=O)(=O)c2ccccc2)cc(Cc2cccnc2)c1`, in that order: 27 nM and 7.8.
For the compound `O=C(O)CCc1cc(CCNS(=O)(=O)c2ccc(Br)cc2)cc(Cc2cccnc2)c1`, in test [1], the pA2 was determined as 9.44.
The same measure, in the same setting: the value for `O=C(O)CCn1cc(Cn2ccnc2)c2cc(NS(=O)(=O)c3ccc(F)cc3)ccc21` was 8.2.
At Thromboxane-A synthase, `O=C(O)CCc1cc(CCNS(=O)(=O)c2ccc(F)cc2)cc(Cc2cccnc2)c1` came in with an IC50 of 20 nM. In test [1], this compound showed a pA2 of 8.9.
As to `O=C(O)CCc1cccc(CCNS(=O)(=O)c2ccc(Cl)cc2)c1`, the pA2 in test [1] came to 8.71.
Compound `O=C(O)CCc1cc(CCNC(=O)c2ccccc2)cc(Cc2cccnc2)c1` registered an IC50 at Thromboxane-A synthase of 22 nM. The compound further gave a pA2 in test [1] of 7.96.
The matching figures for `CCN(CC)S(=O)(=O)NCCc1cc(CCC(=O)O)cc(Cc2cccnc2)c1`: 29 nM and 7.43.
For `O=C(O)CCc1cc(CCNS(=O)(=O)c2ccc(Cl)cc2)cc(Cc2cccnc2)c1`, in test [1], the pA2 worked out at 9.39.
`O=C(O)CCc1cc(CCNS(=O)(=O)N2CCCC2)cc(Cc2cccnc2)c1` displayed an IC50 at Thromboxane-A synthase of 22 nM. In test [1], this compound displayed a pA2 of 8.
For `O=C(O)CCc1cc(CCNS(=O)(=O)c2ccc(Cl)cc2)cc(Oc2cccnc2)c1`, in test [1], the pA2 was 9.4.
On Thromboxane-A synthase, `O=C(O)CCc1cc(CCNS(=O)(=O)c2ccc(Cl)cc2)cc(Cn2ccnc2)c1` came in with an IC50 of 38 nM. In test [1], this compound registered a pA2 of 8.54.
For `O=C(O)CCc1cc(CCS(=O)(=O)c2ccccc2)cc(Cc2cccnc2)c1`, in that order: 48 nM and below 6.
In test [1], `O=C(O)CCn1cc(Cc2cccnc2)c2cc(NS(=O)(=O)c3ccc(F)cc3)ccc21` came in with a pA2 of 8.85.
Still for that read-out and setting: the value for `Cc1c(Cn2ccnc2)c2cc(CCC(=O)O)ccc2n1CCNS(=O)(=O)c1ccc(F)cc1` was 8.8; that for `Cc1c(Cc2cccnc2)c2cc(CCC(=O)O)ccc2n1CCNS(=O)(=O)c1ccc(F)cc1` was 9.16.
On to `Cc1ccc(S(=O)(=O)NCCc2cc(CCC(=O)O)cc(Cc3cccnc3)c2)cc1`, for which it took 37 nM to reach half-maximal inhibition on Thromboxane-A synthase (IC50). Further, the pA2 in test [1] is 8.98.
In turn, `O=C(O)CCc1cc(CCNS(=O)(=O)N2CCCCC2)cc(Cc2cccnc2)c1` showed an IC50 at Thromboxane-A synthase of 43 nM. The pA2 in test [1] stood at 7.81.
`O=C(O)CCc1cc(CCNS(=O)(=O)c2ccccc2)cc(Cc2cccnc2)c1`: the IC50 on Thromboxane-A synthase was 45 nM. In addition, in test [1], the pA2 was 8.8.
Compound `CC(O)(c1cccnc1)c1cc(CCNS(=O)(=O)c2ccc(Cl)cc2)cc(CCC(=O)O)c1` (configuration not stated) had a pA2 in test [1] of 9.07.
`O=C(O)CCc1cc(CCNS(=O)(=O)C2CCCCC2)cc(Cc2cccnc2)c1` showed an IC50 on Thromboxane-A synthase of 43 nM. In test [1], the pA2 was found to be 7.81.
The compound `O=C(O)CCc1cc(CCNS(=O)(=O)c2ccccc2)cc(Oc2cccnc2)c1` showed a pA2 in test [1] of 9.06.
On Thromboxane-A synthase, `O=C(O)CCc1cc(CCNS(=O)(=O)Nc2ccc(Cl)cc2)cc(Cc2cccnc2)c1` gave an IC50 of 38 nM. The compound also returned a pA2 in test [1] of 8.32.
